Assay results reported in ChEMBL document CHEMBL1121527, “Heterocyclic analogues of the antihypertensive beta-adrenergic blocking agent (S)-2-[3-(ter-butylamino)-2-hydroxypropoxy]-3-cyanopyridine” (1980).
Values joined by “and” are separate entries in the source; they are usually repeats but may differ in a detail not shown here. Identical values can stand only once.

How the values were obtained:
Canis familiaris [1] = test: Tested for increase in iliac blood flow was measured in anesthetized dogs before timolol administered intra arterially at dose […]; type: functional, Canis lupus familiaris, Artery
Outline: (§1)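 Adult mongrel dogs of either sex (8–13 kg) under vinbarbital 50 mg/kg iv, with vagi cut and trachea cannulated. Carotid arterial pressure recorded. A 3.0 mm flow transducer on the right iliac artery. Intraarterial injections via a left femoral catheter tipped at the iliac bifurcation. Isoproterenol 0.4 μg ia given before and after timolol (320, 800 or 2000 μg/kg iv) to check β-blockade.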

Canis familiaris [2] = test: Tested for increase in iliac blood flow was measured in anesthetized dogs after timolol administered intravenous at dose 1600 mg/kg; type: functional, Canis lupus familiaris, Artery
Rattus norvegicus [3] = test: Tested for maximum fall in mean arterial pressure in Spontaneously hypertensive rats after peroral administration by using 1% methyl cellulose as vehicle at 5 mg/kg; type: functional; settings: route oral
Canis familiaris [4] = test: Beta adrenergic blockade activity was measured in anesthetized dogs by blockade of isoproterenol induced tachycardia after iv administration; type: functional; settings: Canis lupus familiaris
Outline: (§2)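 Mongrel dogs of either sex (8–13 kg) anesthetized with vinbarbital 50 mg/kg iv. Vagi cut, trachea cannulated, with artificial respiration only if required. Blood pressure recorded via femoral artery catheter and heart rate from the pressure pulse. Drugs given through a femoral vein catheter. Isoproterenol challenge at 0.5 μg/kg iv; the resulting hypotension and tachycardia were computed.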

Rattus norvegicus [5] = test: Tested for maximum fall in mean arterial pressure in Spontaneously hypertensive rats after peroral administration by using 1% methyl cellulose as vehicle at 20 mg/kg; type: functional; settings: route oral
Canis familiaris [6] = test: Beta adrenergic blockade activity was measured in anesthetized dogs by blockade of isoproterenol induced hypotension after iv administration; type: functional; settings: Canis lupus familiaris; outline: as §2
Canis familiaris [7] = test: Tested for increase in iliac blood flow was measured in anesthetized dogs after timolol administered intravenous at dose 2000 mg/kg; type: functional, Canis lupus familiaris, Artery; outline: as §1
Rattus norvegicus [8] = test: Tested for maximum fall in mean arterial pressure in Spontaneously hypertensive rats after peroral administration by using 1% methyl cellulose as vehicle at 80 mg/kg; type: functional; settings: route oral
Rattus norvegicus [9] = test: Tested for maximum fall in mean arterial pressure in Spontaneously hypertensive rats after peroral administration by using 1% methyl cellulose as vehicle at 0.078 mg/kg; type: functional; settings: route oral
Rattus norvegicus [10] = test: Tested for maximum fall in mean arterial pressure in Spontaneously hypertensive rats after peroral administration by using 1% methyl cellulose as vehicle at 1.25 mg/kg; type: functional; settings: route oral
Canis familiaris [11] = test: Tested for increase in iliac blood flow was measured in anesthetized dogs after timolol administered intravenous at dose 800 mg/kg; type: functional, Canis lupus familiaris, Artery; outline: as §1
Canis familiaris [12] = test: Tested for increase in iliac blood flow was measured in anesthetized dogs after timolol administered intravenously at dose 800 µg/kg
Rattus norvegicus [13] = test: Tested for maximum fall in mean arterial pressure in Spontaneously hypertensive rats after peroral administration by using 1% methyl cellulose as vehicle at 0.312 mg/kg; type: functional; settings: route oral
Canis familiaris [14] = test: Tested for increase in iliac blood flow was measured in anesthetized dogs before timolol administered intra arterially at dose 400 mg/kg
Rattus norvegicus [15] = test: Comparative effect on Maximum fall in mean arterial pressure of spontaneously hypertensive rat at the dose 0.625 mg/kg per os; type: functional, Artery
Rattus norvegicus [16] = test: Comparative effect on Maximum fall in mean arterial pressure of spontaneously hypertensive rat at the dose 1.25 mg/kg per os; type: functional, Artery
Rattus norvegicus [17] = test: Comparative effect on Maximum fall in mean arterial pressure of spontaneously hypertensive rat at the dose 0.312 mg/kg per os; type: functional, Artery

Compound: CC(C)(C)NCC(O)COc1nscc1Br (configuration not stated)
- Activity (Canis familiaris [1]): 31 mL/min
- Activity (Canis familiaris [2]): 33 mL/min
- MAP (Rattus norvegicus [3]): 41 mmHg
- ED50 (Canis familiaris [4]): 3 µg/kg
- MAP (Rattus norvegicus [5]): 30 mmHg
- ED50 (Canis familiaris [6]): 3 µg/kg

Compound: CCOC(=O)c1sc(SC)nc1OCC(O)CNC(C)(C)C (configuration not stated)
- MAP (Rattus norvegicus [5]): 15 mmHg

Compound: CCOC(=O)c1scnc1OCC(O)CNC(C)(C)C (configuration not stated)
- MAP (Rattus norvegicus [5]): 9 mmHg

Compound: CC(C)(C)NCC(O)COc1nc2ncccc2cc1C#N (configuration not stated)
- Activity (Canis familiaris [1]): 0 mL/min
- MAP (Rattus norvegicus [3]): 22 mmHg
- MAP (Rattus norvegicus [5]): 28 mmHg

Compound: CC(C)(C)NCC(O)COc1nscc1C#N (configuration not stated)
- Activity (Canis familiaris [1]): 22 mL/min
- MAP (Rattus norvegicus [3]; 5 mg/kg): 27 mmHg and 9 mmHg
- ED50 (Canis familiaris [4]): 28 µg/kg
- MAP (Rattus norvegicus [5]): 52 mmHg
- Activity (Canis familiaris [7]): 20 mL/min
- ED50 (Canis familiaris [6]): 27 µg/kg

Compound: Cc1nc(OC[C@@H](O)CNC(C)(C)C)c(C(N)=O)s1
- MAP (Rattus norvegicus [5]): 11 mmHg

Compound: CC(C)(C)NC[C@H](O)COc1nc(-c2ccccc2)sc1C(N)=O
- MAP (Rattus norvegicus [5]): 15 mmHg

Compound: CC(C)(C)NC[C@H](O)COc1nc(-c2ccccc2)sc1C#N
- MAP (Rattus norvegicus [3]): 11 mmHg
- MAP (Rattus norvegicus [5]): 9 mmHg
- MAP (Rattus norvegicus [8]): 14 mmHg

Compound: Cc1sc(-c2ccccc2)nc1OC[C@@H](O)CNC(C)(C)C
- MAP (Rattus norvegicus [5]): 17 mmHg
- MAP (Rattus norvegicus [8]): 12 mmHg

Compound: CCOC(=O)c1sc(-c2ccccc2)nc1OC[C@@H](O)CNC(C)(C)C
- MAP (Rattus norvegicus [5]): 10 mmHg

Compound: Cc1sc(-c2ccncc2)nc1OC[C@@H](O)CNC(C)(C)C
- MAP (Rattus norvegicus [3]): 8 mmHg
- MAP (Rattus norvegicus [5]): 41 mmHg

Compound: Cc1nc(OC[C@@H](O)CNC(C)(C)C)c(C#N)s1
- MAP (Rattus norvegicus [5]): 21 mmHg

Compound: CC(C)(C)NCC(O)COc1nc2ccncc2cc1C#N (configuration not stated)
- MAP (Rattus norvegicus [5]): 22 mmHg

Compound: CC(C)(C)NCC(O)COc1ncccc1C#N (configuration not stated)
- MAP (Rattus norvegicus [9]): 19 mmHg
- Activity (Canis familiaris [1]): 98 mL/min
- MAP (Rattus norvegicus [10]): 47 mmHg
- ED50 (Canis familiaris [4]): 1.5 µg/kg
- Activity (Canis familiaris [7]): 90 mL/min
- Activity (Canis familiaris [11]): 62 mL/min
- Activity (Canis familiaris [12]): 38 mL/min
- MAP (Rattus norvegicus [13]): 30 mmHg
- ED50 (Canis familiaris [6]): 5.2 µg/kg

Compound: CSc1nc(OCC(O)CNC(C)(C)C)c(C(N)=O)s1 (configuration not stated)
- MAP (Rattus norvegicus [5]): 11 mmHg

Compound: CC(C)(C)NCC(O)COc1ncsc1C#N (configuration not stated)
- MAP (Rattus norvegicus [9]): 11 mmHg
- Activity (Canis familiaris [1]): 125 mL/min
- MAP (Rattus norvegicus [3]): 42 mmHg
- MAP (Rattus norvegicus [10]): 29 mmHg
- ED50 (Canis familiaris [4]): 10 µg/kg
- MAP (Rattus norvegicus [5]): 37 mmHg
- MAP (Rattus norvegicus [13]): 26 mmHg
- ED50 (Canis familiaris [6]): 30 µg/kg

Compound: CC(C)(C)NCC(O)COc1nccnc1C#N (configuration not stated)
- MAP (Rattus norvegicus [5]): 8 mmHg

Compound: CC(C)(C)NCC(O)COc1nsnc1C#N (configuration not stated)
- MAP (Rattus norvegicus [3]): 9 mmHg

Compound: CC(C)(C)NCC(O)COc1ccsn1 (configuration not stated)
- MAP (Rattus norvegicus [3]): 26 mmHg
- MAP (Rattus norvegicus [10]): 8 mmHg
- MAP (Rattus norvegicus [5]): 22 mmHg

Compound: Cc1nc(OCC(O)CNC(C)(C)C)c(C(N)=O)s1 (racemic)
- MAP (Rattus norvegicus [3]): 30 mmHg
- MAP (Rattus norvegicus [10]): 22 mmHg
- MAP (Rattus norvegicus [5]): 23 mmHg

Compound: NNc1nncc2ccccc12 [HYDRALAZINE]
- Activity (Canis familiaris [1]): 66 mL/min
- Activity (Canis familiaris [14]): 78 mL/min

Compound: CC(C)NCC(O)COc1cccc2ccccc12 (configuration not stated) [PROPRANOLOL]
- MAP (Rattus norvegicus [3]): 7 mmHg
- MAP (Rattus norvegicus [10]): 12 mmHg
- ED50 (Canis familiaris [4]): 51 µg/kg
- MAP (Rattus norvegicus [5]): 14 mmHg
- ED50 (Canis familiaris [6]): 19 µg/kg

Compound: CC(C)(C)NC[C@H](O)COc1nsnc1N1CCOCC1 [TIMOLOL]
- MAP (Rattus norvegicus [15]): 0 mmHg
- ED50 (Canis familiaris [4]): 2.4 µg/kg
- MAP (Rattus norvegicus [16]): -1 mmHg
- MAP (Rattus norvegicus [17]): 3 mmHg
- ED50 (Canis familiaris [6]): 1.3 µg/kg
